CHRM5 antagonist = antagonists of human muscarinic M5 receptor (CHRM5) | P08912 | CHO-hM5 cells, Fluo-8 calcium fluorescence, ACh EC80 | inhibition, % at 3 µM | 360,000 compounds, 0.59% hits;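 active means inhibition above a per-plate cutoff, the mean of that plate's test compounds plus 3 SD, cut at about 27% in these data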;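 further: 0% = acetylcholine EC80 with DMSO and 100% = DMSO without agonist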
CHRM4 agonist = agonists of human muscarinic M4 receptor (CHRM4) | P08173 | CHO-K1 hM4/Gqi5, Fluo-8 calcium fluorescence; vehicle 0%, full acetylcholine response 100% | activation, % at 3 µM | 360,000 compounds, 0.14% hits;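 active means activation above the run mean over all test wells plus 3 SD, cut at about 32% in these data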;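 further: peak over basal fluorescence ratio per well then scaled between controls; 0% = DMSO wells and 100% = acetylcholine at EC100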
Target sequence (P08173 whole entry, looked up): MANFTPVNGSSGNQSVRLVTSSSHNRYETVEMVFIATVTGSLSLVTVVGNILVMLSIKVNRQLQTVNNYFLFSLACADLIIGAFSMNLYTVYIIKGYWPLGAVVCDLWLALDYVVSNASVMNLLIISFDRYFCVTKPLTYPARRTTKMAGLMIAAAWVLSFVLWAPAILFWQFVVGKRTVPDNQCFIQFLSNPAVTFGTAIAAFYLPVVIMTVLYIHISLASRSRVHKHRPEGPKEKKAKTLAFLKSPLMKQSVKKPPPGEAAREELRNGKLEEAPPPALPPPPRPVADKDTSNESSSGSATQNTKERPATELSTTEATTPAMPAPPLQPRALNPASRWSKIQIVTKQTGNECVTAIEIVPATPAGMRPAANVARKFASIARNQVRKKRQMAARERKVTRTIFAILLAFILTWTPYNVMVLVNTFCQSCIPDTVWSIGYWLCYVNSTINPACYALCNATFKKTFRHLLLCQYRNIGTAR
M4 antag = antagonists of human muscarinic M4 receptor (CHRM4); inhibition, % at 3 µM; CHO-hM4 cells, ACh EC80, Fluo-8 calcium fluorescence; 360,000 compounds, 0.73% hits; AID 624125; P08173;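 active means inhibition above its plate's cutoff, the mean inhibition of sample wells plus 3 SD, cut at about 27% in these data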;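 further: 0% = acetylcholine EC80 with DMSO and 100% = DMSO without agonist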
CHRM5 agonist = CHRM5 agonism in calcium assay. AID 624037. activation, % at 3 µM. CHO-K1 hM5 cells, Fluo-8 calcium fluorescence; 0% DMSO wells, 100% maximal acetylcholine response. P08912. 360,000 compounds, 0.19% hits;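 active means activation above the run's mean over test compounds plus 3 SD, cut at about 23% in these data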;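 further: signal is peak over basal fluorescence ratio across the kinetic read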
M4 PAM = CHRM4 positive allosteric modulation. activation, % at 3 µM. AID 624126. 360,000 compounds, 0.4% hits. CHO-K1 hM4/Gqi5, Fluo-8 calcium fluorescence, ACh EC20; 0% = ACh EC20, 100% = maximal ACh. P08173;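 active means activation above its plate's cutoff, the mean activation of sample wells plus 3 SD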
M5 PAM = potentiates acetylcholine response at human M5 receptor; P08912; CHO-K1 hM5, Fluo-8 calcium, ACh EC20 PAM; 0% = ACh EC20, 100% = ACh EC100; activation, % at 3 µM; 360,000 compounds, 0.3% hits;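 active means activation above the run cutoff, the mean activation of all test compounds plus 3 SD, cut at about 18% in these data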
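Probe or stimulus: acetylcholine, EC20 level; Assay system: human M5 receptor in CHO-K1 cells; Schedule: compound preincubation 140 s before EC20 acetylcholine addition; Technique: intracellular calcium via Fluo-8 fluorescence; Dosing: single-point, 3 µM nominal; Read-out basis: percent activation from peak-over-basal fluorescence ratio, scaled EC20-to-EC100 acetylcholine; Repeats: one well per compound, no replicates.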
* = called active by the depositor. Compounds with a hit are over-represented: about 1.9% of the library has one in this group of screens.

Results for Cc1cc(C)c2c(=O)n(CC(=O)Nc3cccc(F)c3)sc2n1 ?
CHRM5 antagonist: 7; CHRM4 agonist: 18; M4 antag: 6; CHRM5 agonist: 5; M4 PAM: -13; M5 PAM: 2

How did CCS(=O)(=O)Nc1cccc(-c2cn3c(n2)SCC3)c1 do in these assays?
CHRM5 antagonist: -5; CHRM4 agonist: 1; M4 antag: -1; CHRM5 agonist: -2; M4 PAM: 1; M5 PAM: 1

How did COc1ccccc1CCCNC(=O)C1CCC(=O)N(CCc2ccc(Cl)cc2)C1 (stereo not drawn) do in these assays?
CHRM5 antagonist: 24; CHRM4 agonist: 3; M4 antag: 5; CHRM5 agonist: -5; M4 PAM: 6; M5 PAM: -6

How did CN1CCN(C2Cc3cc(F)ccc3Sc3ccc(Cl)cc32)CC1 (stereo not drawn) do in these assays?
CHRM5 antagonist: 80*; CHRM4 agonist: 16; M4 antag: 84*; CHRM5 agonist: -15; M4 PAM: -75; M5 PAM: -35

How did CC(C)(C)C(C(=O)NC1CCCC1)N1CCN(c2ncccc2C#N)CC1 (stereo not drawn) do in these assays?
CHRM5 antagonist: -3; CHRM4 agonist: 2; M4 antag: 0; CHRM5 agonist: 1; M4 PAM: 0; M5 PAM: 4

How did CCOc1cc(C(=O)Nc2ccc(N3CCN(C(C)=O)CC3)cc2)cc(OCC)c1OCC do in these assays?
CHRM5 antagonist: -8; CHRM4 agonist: 1; M4 antag: -5; CHRM5 agonist: 4; M4 PAM: 1; M5 PAM: 18*

How did O=C1c2cccc3cccc(c23)C(=O)N1CC1CCN(CC(O)COc2ccc3ccccc3c2)CC1 (stereo not drawn) do in these assays?
CHRM5 antagonist: 21; CHRM4 agonist: 26; M4 antag: 101*; CHRM5 agonist: -2; M4 PAM: -44; M5 PAM: -19

How did C=CCC[C@H](Cc1ccc(F)cc1)C(=O)OC[C@@H](Cc1c[nH]c2ccccc12)NC(=O)[C@H](CC=C)CC(=O)N(CCO)Cc1ccccc1 do in these assays?
CHRM5 antagonist: 15; CHRM4 agonist: 10; M4 antag: 45*; CHRM5 agonist: 3; M4 PAM: -3; M5 PAM: -15

How did CCOc1ccc(C(=O)Nc2cc(-c3nc4ccccc4[nH]3)ccc2Cl)cc1[N+](=O)[O-] do in these assays?
CHRM5 antagonist: 38*; CHRM4 agonist: 12; M4 antag: 15; CHRM5 agonist: 3; M4 PAM: -7; M5 PAM: -15

How did COc1ccccc1NC(=O)c1ccc2c(=O)n3c(nc2c1)CCC3 do in these assays?
CHRM5 antagonist: 3; CHRM4 agonist: 1; M4 antag: -15; CHRM5 agonist: 5; M4 PAM: 7; M5 PAM: -7

Results for Oc1c(N=Nc2ccccn2)ccc2ccccc12 ?
CHRM5 antagonist: 33*; CHRM4 agonist: 1; M4 antag: 35*; CHRM5 agonist: -7; M4 PAM: 0; M5 PAM: -14

How did COc1ccc(-c2nnc(NC(=O)C3CCCN3S(=O)(=O)c3cccs3)o2)cc1 (stereo not drawn) do in these assays?
CHRM5 antagonist: 10; CHRM4 agonist: 1; M4 antag: 2; CHRM5 agonist: 1; M4 PAM: 2; M5 PAM: -4

How did O=C(O)c1ccc(N/N=C/c2c(F)cccc2Cl)cc1 do in these assays?
CHRM5 antagonist: 1; CHRM4 agonist: 2; M4 antag: 18; CHRM5 agonist: 4; M4 PAM: 2; M5 PAM: 0

Results for COc1ccc(C(=O)NC2CCc3ccccc32)cc1OC1CCN(C(C)C)CC1 (stereo not drawn) ?
CHRM5 antagonist: 28*; CHRM4 agonist: 1; M4 antag: 5; CHRM5 agonist: -6; M4 PAM: 5; M5 PAM: -6

How did CC(C)(C)NC(=O)CN(Cc1ccc2c(c1)OCO2)C(=O)CNS(=O)(=O)c1ccc(F)cc1 do in these assays?
CHRM5 antagonist: 11; CHRM4 agonist: 17; M4 antag: 16; CHRM5 agonist: 1; M4 PAM: 45*; M5 PAM: 27*

Results for Nc1nc(N)nc(-c2cc(O)ccc2O)n1 ?
CHRM5 antagonist: 3; CHRM4 agonist: 1; M4 antag: -4; CHRM5 agonist: 2; M4 PAM: 8; M5 PAM: 0
